# Results reported in ChEMBL document CHEMBL1148287, “Design of potent, selective, and orally bioavailable inhibitors of cysteine protease cathepsin k” (J Med Chem, 2004).
# How the values were obtained:
# [1] = target: T1, Cathepsin K (Homo sapiens, UniProt P43235); assay: Concentration required to inhibit 50% of cysteine protease cathepsin K of human
# T1 sequence (P43235 whole entry): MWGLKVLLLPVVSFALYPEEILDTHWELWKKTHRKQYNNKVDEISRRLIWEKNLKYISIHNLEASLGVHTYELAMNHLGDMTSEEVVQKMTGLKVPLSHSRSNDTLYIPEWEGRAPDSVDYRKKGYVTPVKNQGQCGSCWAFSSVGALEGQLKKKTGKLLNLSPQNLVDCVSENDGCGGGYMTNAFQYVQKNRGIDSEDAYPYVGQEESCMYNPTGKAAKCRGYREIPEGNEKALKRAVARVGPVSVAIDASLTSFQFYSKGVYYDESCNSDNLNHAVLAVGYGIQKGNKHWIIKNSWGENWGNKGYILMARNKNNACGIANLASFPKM
# Outline: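 Reactions were started by adding inhibitor plus substrate to enzyme. AMC fluorescence (ex 360/em 440) progress curves were followed over 2.3 h at varied inhibitor concentrations. IC50 was fitted as rate = Vmax/(1+[I]/IC50).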
# [2] = target: T2, Cathepsin K (Rattus norvegicus, UniProt O35186); assay: Inhibition of cysteine protease cathepsin K of rat
# T2 sequence (O35186 whole entry): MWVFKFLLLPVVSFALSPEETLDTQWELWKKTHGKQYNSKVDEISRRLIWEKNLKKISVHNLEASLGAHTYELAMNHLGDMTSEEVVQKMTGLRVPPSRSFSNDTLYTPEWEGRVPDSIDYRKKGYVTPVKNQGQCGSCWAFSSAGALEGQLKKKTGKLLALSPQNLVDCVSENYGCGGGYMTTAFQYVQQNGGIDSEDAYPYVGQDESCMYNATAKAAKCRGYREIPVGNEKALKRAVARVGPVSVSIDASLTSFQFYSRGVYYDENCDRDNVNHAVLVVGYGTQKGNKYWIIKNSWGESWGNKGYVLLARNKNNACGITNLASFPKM
# [3] = target: Cathepsin (H and K) (Homo sapiens) (UniProt P09668+P43235); assay: Selectivity for Cathepsins H and K, ratio of IC50; format: protein assay
# Outline: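 Human liver cathepsin H was run with L-Arg-β-naphthalamide at 50 μM final (Km 195 μM), read at ex 340/em 420. Human cathepsin K used Cbz-Phe-Arg-AMC at 10 μM, read at ex 360/em 440. Both were at pH 5.5 with DTT/NaCl and 10% DMSO at 30 °C, with 2.3 h progress curves. IC50s were fitted from rate vs [I] and ratioed.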
# [4] = Selectivity as ratio between IC50 against Cathepsin B and IC50 against Cathepsin K
# Outline: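 Human liver cathepsin B and recombinant human cathepsin K were each run with Cbz-Phe-Arg-AMC at 10 μM final (Km 400 and 70 μM). Both used pH 5.5 acetate/DTT/NaCl buffer, 10% DMSO, 30 °C and a 2.3 h fluorescence progress-curve read (ex 360/em 440). IC50s were fitted from rate vs [I], and the ratio of the two IC50s was taken.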
# [5] = organism: Homo sapiens; assay: Selectivity as ratio between IC50 against Cathepsin V and IC50 against Cathepsin K
# Outline: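 Conditions were pH 5.5 acetate buffer with 10 mM DTT, 120 mM NaCl and 10% DMSO at 30 °C, with fluorescence progress curves over 2.3 h. The IC50 fits gave the ratio.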
# [6] = Selectivity ratio between IC50 against Cathepsin S and IC50 against Cathepsin K
# Outline: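 Recombinant human cathepsin S was run with Cbz-Val-Val-Arg-AMC at 10 μM final (Km >100 μM); human cathepsin K used Cbz-Phe-Arg-AMC at 10 μM. Both were in pH 5.5 sodium acetate with 10 mM DTT, 120 mM NaCl and 10% DMSO at 30 °C, with AMC fluorescence progress curves over 2.3 h. The ratio was taken from the fitted IC50s.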
# [7] = Selectivity as ratio between IC50 against Cathepsin L and IC50 against Cathepsin K
# Outline: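 Both assays used pH 5.5 acetate/DTT/NaCl, 10% DMSO, 30 °C and AMC fluorescence progress curves over 2.3 h. IC50s were fitted from rate vs [I] and taken as a ratio.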
# [8] = Peak plasma concentration in rat; format: ADME, organism-based
# Outline: (§1)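 Rats were dosed iv into the femoral vein at 5 mg/kg or orally at 10 mg/kg, from a solution in 15% solutol/citrate buffer/0.1% ascorbic acid, pH 3.5. Blood was drawn from a jugular cannula before dosing and at 0.03–24 h, then clotted to serum. Samples were acetonitrile-precipitated with internal standard and analysed by LC-MS/MS (MRM). Parameters came from noncompartmental analysis.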
# [9] = Maximum time required to achieve Cmax was determined in rat; format: ADME, organism-based; conditions: in vivo; outline: as §1
# [10] = Area Under plasma concentration time curve in rat upon peroral administration; format: ADME, organism-based; conditions: po; outline: as §1
# [11] = Compound was tested for its cell permeability in the Madin-Darby canine kidney cell monolayer transport assay; format: ADME, Canis lupus familiaris; conditions: dog, MDCK; read-out: Activity
# [12] = Half-life in rat; format: ADME, organism-based; conditions: in vivo; outline: as §1
# [13] = Bioavailability in rat; format: ADME, organism-based; conditions: in vivo; outline: as §1
# [14] = Percent instability was measured by Rat S9 liver […] metabolism assay, in vitro; format: ADME, Liver S9 fraction; conditions: read-out: Activity
# Outline: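 Rat S9 liver metabolism, read as % metabolized after 1 h incubation at 37 °C, run in duplicate.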
# [15] = organism: Rattus norvegicus; assay: Volume of distribution in steady state was determined in rat; format: ADME, organism-based; conditions: in vivo; outline: as §1
# Chain of Cathepsin (H and K) (Homo sapiens) (P09668 whole entry, looked up, one chain of several): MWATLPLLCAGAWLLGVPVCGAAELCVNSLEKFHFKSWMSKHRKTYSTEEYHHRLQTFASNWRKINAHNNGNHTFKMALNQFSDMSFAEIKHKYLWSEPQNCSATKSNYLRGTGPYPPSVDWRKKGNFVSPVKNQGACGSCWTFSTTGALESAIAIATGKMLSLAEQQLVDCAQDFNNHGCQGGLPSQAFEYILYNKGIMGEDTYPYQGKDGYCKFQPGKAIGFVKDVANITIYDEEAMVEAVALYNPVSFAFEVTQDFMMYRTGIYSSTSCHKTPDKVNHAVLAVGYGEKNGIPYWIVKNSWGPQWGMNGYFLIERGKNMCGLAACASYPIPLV
structure (smiles),measurement,setting,value
CCCC[C@H](NC(=O)OC(C(C)C)C(C)C)C(=O)C(=O)Nc1cc2ccccc2cn1,IC50,[1],4.8 nM
CCCC[C@H](NC(=O)OC(C(C)C)C(C)C)C(=O)C(=O)Nc1ccnn1C1CCCC1,IC50,[2],1100 nM
same,IC50,[1],20 nM
CCCC[C@H](NC(=O)OC(C(C)C)C(C)C)C(=O)C(=O)Nc1ccon1,IC50,[1],5.1 nM
CCCC[C@H](NC(=O)OC(C(C)C)C(C)C)C(=O)C(=O)Nc1ccnn1CC1CC1,Ratio,[3],> 470
same,IC50,[2],1700 nM
same,Ratio,[4],> 470
same,Ratio,[5],63
same,IC50,[1],27 nM
same,Ratio,[6],41
same,Ratio,[7],220
CCCC[C@H](NC(=O)OC(C(C)C)C(C)C)C(=O)C(=O)Nc1ccnn1CC,IC50,[2],1500 nM
same,IC50,[1],26 nM
CCCC[C@H](NC(=O)OC(C(C)C)C(C)C)C(=O)C(=O)NCc1cccs1,IC50,[1],9.2 nM
CCCC[C@H](NC(=O)OC(C(C)C)C(C)C)C(=O)C(=O)Nc1ccnn1-c1ccncc1,Ratio,[3],> 500
same,IC50,[2],470 nM
same,Ratio,[4],> 500
same,Ratio,[5],19
same,IC50,[1],25 nM
same,Ratio,[6],5.4
same,Ratio,[7],44
CCCC[C@H](NC(=O)OC(C(C)C)C(C)C)C(=O)C(=O)Nc1ccc2ccccc2n1,IC50,[1],250 nM
CCCC[C@H](NC(=O)OC(C(C)C)C(C)C)C(=O)C(=O)Nc1ccnn1C1CCCCC1,IC50,[2],1200 nM
same,IC50,[1],22 nM
CC(C)C[C@H](NC(=O)OC(C(C)C)C(C)C)C(=O)C(=O)NCc1cccs1,IC50,[1],24 nM
CCCC[C@H](NC(=O)OC(C(C)C)C(C)C)C(=O)C(=O)Nc1ccccn1,Cmax,[8],1400 ng/mL
same,Tmax,[9],0.25 h
same,AUC,[10],2700 ng·h/mL
same,Papp,[11],21 ×10⁻⁶ cm/s
same,IC50,[1],32 nM
same,half-life,[12],2.17 h
same,bioavailability,[13],58%
same,metabolised,[14],63%
CCCC[C@H](NC(=O)OC(C(C)C)C(C)C)C(=O)C(=O)Nc1ccnn1-c1ccccc1,IC50,[2],790 nM
same,IC50,[1],15 nM
CCCC[C@H](NC(=O)OC(C(C)C)C(C)C)C(=O)C(=O)Nc1cc(C)n[nH]1,IC50,[1],0.71 nM
CC(C)C(OC(=O)N[C@H](C(=O)C(=O)NCc1cccs1)C(C)C)C(C)C,IC50,[1],47 nM
CCCC[C@H](NC(=O)OC(C(C)C)C(C)C)C(=O)C(=O)Nc1cc[nH]n1,Cmax,[8],370 ng/mL
same,Tmax,[9],0.25 h
same,Ratio,[3],30
same,IC50,[2],13 nM
same,AUC,[10],1100 ng·h/mL
same,Papp,[11],48 ×10⁻⁶ cm/s
same,Vss,[15],15 L/kg
same,Ratio,[4],670
same,Ratio,[5],21
same,IC50,[1],0.77 nM
same,half-life,[12],11.7 h
same,bioavailability,[13],41%
same,metabolised,[14],77%
same,Ratio,[6],3
same,Ratio,[7],40
CCCC[C@H](NC(=O)OC(C(C)C)C(C)C)C(=O)C(=O)Nc1[nH]ncc1C,Ratio,[3],2100
same,IC50,[2],5.5 nM
same,Papp,[11],37 ×10⁻⁶ cm/s
same,Ratio,[4],1100
same,Ratio,[5],14
same,IC50,[1],0.47 nM
same,metabolised,[14],68%
same,Ratio,[6],1.7
same,Ratio,[7],26
CCCC[C@H](NC(=O)OC(C(C)C)C(C)C)C(=O)C(=O)Nc1nccs1,Cmax,[8],170 ng/mL
same,Tmax,[9],0.167 h
same,AUC,[10],750 ng·h/mL
same,Papp,[11],23 ×10⁻⁶ cm/s
same,IC50,[1],40 nM
same,half-life,[12],2.17 h
same,bioavailability,[13],18%
same,metabolised,[14],98%
CCCC[C@H](NC(=O)OC(C(C)C)C(C)C)C(=O)C(=O)Nc1ccnn1CC(C)C,Ratio,[3],> 320
same,IC50,[2],2700 nM
same,Ratio,[4],> 320
same,Ratio,[5],120
same,IC50,[1],39 nM
same,Ratio,[6],59
same,Ratio,[7],260
CCCC[C@H](NC(=O)OC(C(C)C)C(C)C)C(=O)C(=O)Nc1ccn(C)n1,IC50,[2],11 nM
same,IC50,[1],0.41 nM
CCCC[C@H](NC(=O)OC(C(C)C)C(C)C)C(=O)C(=O)Nc1ccnn1CCC(C)(C)C,IC50,[2],1600 nM
same,IC50,[1],62 nM
CCCC[C@H](NC(=O)OC(C(C)C)C(C)C)C(=O)C(=O)Nc1[nH]nc2cccc(F)c12,IC50,[1],0.26 nM
same,Ratio,[6],2.3
